Experimental data taken from ChEMBL document CHEMBL1123846, “Chemical differentiating agents. Differentiation of HL-60 cells by hexamethylenebis[acetamide] analogues” (1987).

Tests used:
HL-60 [1] = experiment: Percent of differentiated in HL-60 cells was determined by dividing number of viable differentiated cells by total number of viable cells, at a concentration of 2.5 mM; format: functional, Homo sapiens
In short: (§1)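 HL-60 cells started at 2×10^5/mL and counted on day 4. Test agents were added from ethanol or Me2SO, with final Me2SO at most 77 mM. Differentiation was scored by formazan production, which requires superoxide from living cells. % D is the number of viable differentiated cells divided by the total number of viable cells.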

HL-60 [2] = experiment: Percent of viability for HL-60 cells was determined by dividing number of viable differentiated cells by total number of viable cells, at concentration of 3.0 mM; format: functional, Homo sapiens
In short: (§2)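 HL-60 cultures were seeded at 2×10^5/mL with agent added from ethanol or Me2SO, final Me2SO up to 77 mM, and harvested on day 4. Total cells were counted on a Coulter counter, and the viable fraction of total cells was determined by trypan blue exclusion.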

HL-60 [3] = experiment: Percent of differentiated in HL-60 cells was determined by dividing number of viable differentiated cells by total number of viable cells, at a concentration of 1.0 mM; format: functional, Homo sapiens; in short: as §1
HL-60 [4] = experiment: Percent of viability for HL-60 cells was determined by dividing number of viable differentiated cells by total number of viable cells, at concentration of 2.0 mM; format: functional, Homo sapiens; in short: as §2
HL-60 [5] = experiment: Percent of differentiated in HL-60 cells was determined by dividing number of viable differentiated cells by total number of viable cells, at a concentration of 2.0 mM; format: functional, Homo sapiens; in short: as §1
HL-60 [6] = experiment: Differentiation studies was conducted with the HL-60 human myeloid leukemia cell line and Total cells were counted with a Coulter counter, at a concentration of 3.0 mM; format: functional
In short: (§3)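 HL-60 cells seeded at 2×10^5/mL with test agent added from ethanol or Me2SO stock; final Me2SO no more than 77 mM. Total cells counted on a Coulter counter on day 4.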

HL-60 [7] = experiment: Percent of differentiated in HL-60 cells was determined by dividing number of viable differentiated cells by total number of viable cells, at a concentration of 3.0 mM; format: functional, Homo sapiens; in short: as §1
HL-60 [8] = experiment: Percent of viability for HL-60 cells was determined by dividing number of viable differentiated cells by total number of viable cells, at concentration of 2.5 mM; format: functional, Homo sapiens; in short: as §2
HL-60 [9] = experiment: Differentiation studies was conducted with the HL-60 human myeloid leukemia cell line and Total cells were counted with a Coulter counter, at a concentration of 2.5 mM; format: functional; in short: as §3
HL-60 [10] = experiment: Percent of viability for HL-60 cells was determined by dividing number of viable differentiated cells by total number of viable cells, at concentration of 1.0 mM; format: functional, Homo sapiens; in short: as §2
HL-60 [11] = experiment: Differentiation studies was conducted with the HL-60 human myeloid leukemia cell line and total cells were counted with a Coulter counter, at a concentration of 1.0 mM; format: functional; in short: as §3
HL-60 [12] = experiment: Differentiation studies was conducted with the HL-60 human myeloid leukemia cell line and total cells were counted with a Coulter counter, at a concentration of 2.0 mM; format: functional; in short: as §3
HL-60 [13] = experiment: Percent of differentiated HL-60 cells was determined by dividing number of viable differentiated cells by total number of viable cells, at a concentration of 2.5 mM; format: functional, Homo sapiens; in short: as §1
HL-60 [14] = experiment: Percent of differentiated HL-60 cells was determined by dividing number of viable differentiated cells by total number of viable cells, at a concentration of 1.0 mM; format: functional, Homo sapiens; in short: as §1
HL-60 [15] = experiment: Percent of differentiated HL-60 cells was determined by dividing number of viable differentiated cells by total number of viable cells, at a concentration of 2.0 mM; format: functional, Homo sapiens; in short: as §1
HL-60 [16] = experiment: Percent of differentiated HL-60 cells was determined by dividing number of viable differentiated cells by total number of viable cells, at a concentration of 3.0 mM; format: functional, Homo sapiens; in short: as §1
HL-60 [17] = experiment: Percent of viability for HL-60 cells was determined by dividing number of viable differentiated cells by total number of viable cells, at concentration of 64 mM; format: functional, Homo sapiens; in short: as §2
HL-60 [18] = experiment: Differentiation studies was conducted with the HL-60 human myeloid leukemia cell line and Total cells were counted with a Coulter counter, at a concentration of 64 mM; format: functional; in short: as §3
HL-60 [19] = experiment: Percent of viability for HL-60 cells was determined by dividing number of viable differentiated cells by total number of viable cells, at concentration of 38 mM; format: functional, Homo sapiens; in short: as §2
HL-60 [20] = experiment: Percent of differentiated HL-60 cells was determined by dividing number of viable differentiated cells by total number of viable cells, at a concentration of 77 mM; format: functional, Homo sapiens; in short: as §1
HL-60 [21] = experiment: Differentiation studies was conducted with the HL-60 human myeloid leukemia cell line and total cells were counted with a Coulter counter, at a concentration of 38 mM; format: functional; in short: as §3
HL-60 [22] = experiment: Percent of differentiated HL-60 cells was determined by dividing number of viable differentiated cells by total number of viable cells, at a concentration of 38 mM; format: functional, Homo sapiens; in short: as §1
HL-60 [23] = experiment: Percent of viability for HL-60 cells was determined by dividing number of viable differentiated cells by total number of viable cells, at concentration of 77 mM; format: functional, Homo sapiens; in short: as §2
HL-60 [24] = experiment: Differentiation studies was conducted with the HL-60 human myeloid leukemia cell line and Total cells were counted with a Coulter counter, at a concentration of 77 mM; format: functional; in short: as §3
HL-60 [25] = experiment: Percent of differentiated HL-60 cells was determined by dividing number of viable differentiated cells by total number of viable cells, at a concentration of 64 mM; format: functional, Homo sapiens; in short: as §1
HL-60 [26] = experiment: Percent of differentiated HL-60 cells was determined by dividing number of viable differentiated cells by total number of viable cells, at a concentration of 1.5 mM; format: functional, Homo sapiens; in short: as §1
HL-60 [27] = experiment: Percent of viability for HL-60 cells was determined by dividing number of viable differentiated cells by total number of viable cells, at concentration of 1.5 mM; format: functional, Homo sapiens; in short: as §2
HL-60 [28] = experiment: Differentiation studies was conducted with the HL-60 human myeloid leukemia cell line and Total cells were counted with a Coulter counter, at a concentration of 2.0 mM (number of experiments = 1); format: functional; in short: as §3
HL-60 [29] = experiment: Differentiation studies was conducted with the HL-60 human myeloid leukemia cell line and Total cells were counted with a Coulter counter, at a concentration of 1.5 mM; format: functional; in short: as §3
HL-60 [30] = experiment: Percent of viability for HL-60 cells was determined by dividing number of viable differentiated cells by total number of viable cells, at concentration of 4.0 mM; format: functional, Homo sapiens; in short: as §2
HL-60 [31] = experiment: Percent of differentiated HL-60 cells was determined by dividing number of viable differentiated cells by total number of viable cells, at a concentration of 4.0 mM; format: functional, Homo sapiens; in short: as §1
HL-60 [32] = experiment: Differentiation studies was conducted with the HL-60 human myeloid leukemia cell line and Total cells were counted with a Coulter counter, at a concentration of 4.0 mM; format: functional; in short: as §3
HL-60 [33] = experiment: Differentiation studies was conducted with the HL-60 human myeloid leukemia cell line andTotal cells were counted with a Coulter counter, at a concentration of 0.4 mM; format: functional; in short: as §3
HL-60 [34] = experiment: Percent of differentiated HL-60 cells was determined by dividing number of viable differentiated cells by total number of viable cells, at a concentration of 0.4 mM; format: functional, Homo sapiens; in short: as §1
HL-60 [35] = experiment: Percent of viability for HL-60 cells was determined by dividing number of viable differentiated cells by total number of viable cells, at concentration of 0.1 mM; format: functional, Homo sapiens; in short: as §2
HL-60 [36] = experiment: Percent of differentiated HL-60 cells was determined by dividing number of viable differentiated cells by total number of viable cells, at a concentration of 0.1 mM; format: functional, Homo sapiens; in short: as §1
HL-60 [37] = experiment: Differentiation studies was conducted with the HL-60 human myeloid leukemia cell line andTotal cells were counted with a Coulter counter, at a concentration of 0.5 mM; format: functional; in short: as §3
HL-60 [38] = experiment: Percent of viability for HL-60 cells was determined by dividing number of viable differentiated cells by total number of viable cells, at concentration of 0.4 mM; format: functional, Homo sapiens; in short: as §2
HL-60 [39] = experiment: Percent of viability for HL-60 cells was determined by dividing number of viable differentiated cells by total number of viable cells, at concentration of 0.5 mM; format: functional, Homo sapiens; in short: as §2
HL-60 [40] = experiment: Percent of differentiated HL-60 cells was determined by dividing number of viable differentiated cells by total number of viable cells, at a concentration of 0.5 mM; format: functional, Homo sapiens; in short: as §1
HL-60 [41] = experiment: Differentiation studies was conducted with the HL-60 human myeloid leukemia cell line andTotal cells were counted with a Coulter counter, at a concentration of 0.3 mM; format: functional; in short: as §3
HL-60 [42] = experiment: Percent of differentiated HL-60 cells was determined by dividing number of viable differentiated cells by total number of viable cells, at a concentration of 0.3 mM; format: functional, Homo sapiens; in short: as §1
HL-60 [43] = experiment: Percent of viability for HL-60 cells was determined by dividing number of viable differentiated cells by total number of viable cells, at concentration of 0.3 mM; format: functional, Homo sapiens; in short: as §2
HL-60 [44] = experiment: Differentiation studies was conducted with the HL-60 human myeloid leukemia cell line and total cells were counted with a Coulter counter, at a concentration of 0.1 mM; format: functional; in short: as §3

## O=C1CCCCN1CCCCCCN1CCCCC1=O
HL-60 [1]
  D: 72%
HL-60 [2]
  V: 25%
HL-60 [3]
  D: 12%
HL-60 [4]
  V: 65%
HL-60 [5]
  D: 40%
HL-60 [6]
  Total cells: 370000 mL
HL-60 [7]
  D: 87%
HL-60 [8]
  V: 62%
HL-60 [9]
  Total cells: 680000 mL
HL-60 [10]
  V: 87%
HL-60 [11]
  Total cells: 830000 mL
HL-60 [12]
  Total cells: 760000 mL

## CC(=O)N(C)CCCCCCN(C)C(C)=O
HL-60 [13]
  D: 93%
HL-60 [14]
  D: 10%
HL-60 [2]
  V: 30%
HL-60 [15]
  D: 74%
HL-60 [4]
  V: 57%
HL-60 [6]
  Total cells: 420000 mL
HL-60 [16]
  D: 94%
HL-60 [8]
  V: 32%
HL-60 [9]
  Total cells: 510000 mL
HL-60 [10]
  V: 90%
HL-60 [11]
  Total cells: 1.12e+06 mL
HL-60 [12]
  Total cells: 700000 mL

## C[S+](C)[O-] [DIMETHYL SULFOXIDE]
HL-60 [17]
  V: 96%
HL-60 [18]
  Total cells: 980000 cells/mL
HL-60 [19]
  V: 97%
HL-60 [20]
  D: 6%
HL-60 [21]
  Total cells: 970000 cells/mL
HL-60 [22]
  D: 6%
HL-60 [23]
  V: 94%
HL-60 [24]
  Total cells: 930000 cells/mL
HL-60 [25]
  D: 9%

## CC(=O)NCCCCCC(=O)N(C)C
HL-60 [14]
  D: 24%
HL-60 [15]
  D: 12%
HL-60 [4]
  V: 82%
HL-60 [26]
  D: 13%
HL-60 [27]
  V: 78%
HL-60 [28]
  Total cells: 940000 mL
HL-60 [10]
  V: 85%
HL-60 [29]
  Total cells: 1.07e+06 mL
HL-60 [11]
  Total cells: 700000 mL

## CC(=O)N(CCCCCCN(C(C)=O)C(C)=O)C(C)=O
HL-60 [1]
  D: 76%
HL-60 [2]
  V: 45%
HL-60 [4]
  V: 71%
HL-60 [5]
  D: 65%
HL-60 [6]
  Total cells: 300000 mL
HL-60 [7]
  D: 80%
HL-60 [8]
  V: 51%
HL-60 [9]
  Total cells: 480000 mL
HL-60 [12]
  Total cells: 530000 mL

## CC(=O)NCCCCCCNC(C)=O [HEXAMETHYLENEBISACETAMIDE]
HL-60 [2]
  V: 68%
HL-60 [15]
  D: 32%
HL-60 [30]
  V: 29%
HL-60 [4]
  V: 74%
HL-60 [31]
  D: 84%
HL-60 [32]
  Total cells: 390000 mL
HL-60 [6]
  Total cells: 520000 mL
HL-60 [16]
  D: 59%
HL-60 [12]
  Total cells: 690000 mL

## CC1(C)NC(=O)N(CCCCCCN2C(=O)NC(C)(C)C2=O)C1=O
HL-60 [33]
  Total cells: 420000 mL
HL-60 [34]
  D: 45%
HL-60 [35]
  V: 96%
HL-60 [36]
  D: 9%
HL-60 [37]
  Total cells: 310000 mL
HL-60 [38]
  V: 53%
HL-60 [39]
  V: 43%
HL-60 [40]
  D: 76%
HL-60 [41]
  Total cells: 480000 mL
HL-60 [42]
  D: 26%
HL-60 [43]
  V: 82%
HL-60 [44]
  Total cells: 870000 mL

## CNC(=O)CCCCCNC(C)=O
HL-60 [2]
  V: 72%
HL-60 [30]
  V: 56%
HL-60 [31]
  D: 71%
HL-60 [32]
  Total cells: 690000 mL
HL-60 [6]
  Total cells: 680000 mL
HL-60 [16]
  D: 40%
